How the values were obtained:
[1] = target: T1, Muscarinic acetylcholine receptor M2 (Rattus norvegicus, UniProt P10980); assay: Binding affinity to the rat cardiac muscarinic acetylcholine receptor M2 using 0.3 nM [3H]N-methylscopolamine as radioligand
T1 sequence (P10980 whole entry): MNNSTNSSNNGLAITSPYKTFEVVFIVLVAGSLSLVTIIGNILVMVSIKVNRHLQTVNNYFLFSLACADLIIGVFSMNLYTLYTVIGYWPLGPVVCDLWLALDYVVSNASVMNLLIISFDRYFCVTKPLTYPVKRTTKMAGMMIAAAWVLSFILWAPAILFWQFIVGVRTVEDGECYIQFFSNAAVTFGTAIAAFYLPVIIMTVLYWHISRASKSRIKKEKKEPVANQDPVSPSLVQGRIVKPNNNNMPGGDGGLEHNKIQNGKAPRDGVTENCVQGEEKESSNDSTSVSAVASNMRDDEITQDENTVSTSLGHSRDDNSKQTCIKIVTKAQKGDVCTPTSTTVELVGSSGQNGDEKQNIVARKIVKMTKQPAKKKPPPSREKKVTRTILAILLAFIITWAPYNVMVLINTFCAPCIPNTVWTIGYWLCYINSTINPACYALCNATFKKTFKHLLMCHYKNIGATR
Summary of the method: (§1)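 Competition against 0.3 nM [3H]NMS in rat total heart homogenate (1:300 in 100 mM NaCl, 10 mM MgCl2, 20 mM HEPES, pH 7.4, cheesecloth-filtered). 1 mL homogenate incubated 45 min at 30 °C with a range of cold ligand concentrations. Pellets obtained by centrifugation, washed twice with saline, solubilized and counted. Nonspecific binding taken with 1 µM racemic QNB. Quadruplicate assays.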

[2] = target: Muscarinic receptor M2 and M3 (Rattus norvegicus) (UniProt P08483+P10980); assay: Selectivity ratio for glandular muscarinic receptor 3 and cardiac muscarinic receptor 2 in rat
Muscarinic receptor M2 and M3 (Rattus norvegicus), sequence (P08483 whole entry, looked up, one chain of several): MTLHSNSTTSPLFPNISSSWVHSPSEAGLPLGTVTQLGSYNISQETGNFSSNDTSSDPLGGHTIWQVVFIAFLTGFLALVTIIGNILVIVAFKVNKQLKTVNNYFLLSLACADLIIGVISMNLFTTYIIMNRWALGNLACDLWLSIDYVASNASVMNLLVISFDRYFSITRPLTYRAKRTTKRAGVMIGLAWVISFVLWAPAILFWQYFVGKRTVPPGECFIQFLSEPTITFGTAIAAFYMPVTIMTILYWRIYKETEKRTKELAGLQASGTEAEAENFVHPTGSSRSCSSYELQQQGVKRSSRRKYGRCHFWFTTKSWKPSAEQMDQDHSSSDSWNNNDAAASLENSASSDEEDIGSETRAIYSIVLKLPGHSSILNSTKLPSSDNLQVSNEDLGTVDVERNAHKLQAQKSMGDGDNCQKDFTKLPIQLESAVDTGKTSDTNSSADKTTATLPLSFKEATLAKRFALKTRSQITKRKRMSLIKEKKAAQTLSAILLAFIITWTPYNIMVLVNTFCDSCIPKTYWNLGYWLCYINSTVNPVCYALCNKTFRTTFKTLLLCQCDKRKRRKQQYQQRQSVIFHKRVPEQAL

[3] = target: T2, Muscarinic acetylcholine receptor M3 (Rattus norvegicus, UniProt P08483); assay: Binding affinity for glandular muscarinic acetylcholine receptor M3 in rat assayed using 0.3 nM [3H]N-methylscopolamine as radioligand
T2 sequence (P08483 whole entry): as the sequence (P08483 whole entry, looked up, one chain of several) above
Summary of the method: (§2)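 1 mL homogenate incubated 45 min at 30 °C with 0.3 nM [3H]NMS plus varying unlabeled compound. Bound ligand separated by centrifugation, saline-washed pellet scintillation counted. Nonspecific binding defined with 1 µM racemic QNB. Run in quadruplicate.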

[4] = target: T1, Muscarinic acetylcholine receptor M2; assay: Binding affinity of compound for cardiac Muscarinic acetylcholine receptor M2 in rat using 0.3 nM [3H]N-methylscopolamine as radioligand; summary of the method: as §1
[5] = test system: Muscarinic acetylcholine receptors M2 & M3 (Rattus norvegicus); assay: Selectivity ratio for glandular muscarinic receptor 3 and cardiac muscarinic receptor 2 in rat
[6] = target: T2, Muscarinic acetylcholine receptor M3; assay: Binding affinity of compound for glandular Muscarinic acetylcholine receptor M3 in rat using 0.3 nM [3H]N-methylscopolamine as radioligand; summary of the method: as §2

O=C1Nc2cccnc2N(C(=O)CN2CCCCC2CN2CCOCC2)c2ccccc21 (centres undefined)
IC50 [1]: > 1000 nM
Ratio [2]: < 4
IC50 [3]: 4000 nM

CCN(CC)CC1CCCCN1CC(=O)N1c2ccccc2C(=O)Nc2cccnc21 (stereo in doubt; 10) [OTENZEPAD]
IC50 [3]: 6000 nM

CCN(CC)CCCC1CCCCN1CC(=O)N1c2ccccc2C(=O)Nc2cccnc21 (centres undefined)
IC50 [1]: 60 nM
Ratio [2]: 3.3
IC50 [3]: 200 nM

CCN(CC)CC1CCCCN1CC(=O)N1c2ccc(C)cc2C(=O)Nc2cccnc21 (centres undefined)
IC50 [1]: 30 nM
Ratio [2]: 33.3
IC50 [3]: 1000 nM

O=C1Nc2cccnc2N(C(=O)CN2CCCCC2CN2CCCC2)c2ccccc21 (centres undefined)
IC50 [1]: 560 nM
Ratio [2]: 2.7
IC50 [3]: 1500 nM

CN(CC1CCCCN1CC(=O)N1c2ccccc2C(=O)Nc2cccnc21)C1CCCCC1 (centres undefined)
IC50 [1]: 60 nM
Ratio [2]: 2.5
IC50 [3]: 150 nM

CN(CC1CCCCN1CC(=O)N1c2ccccc2C(=O)Nc2cccnc21)C1CCCCCC1 (centres undefined)
IC50 [1]: 30 nM
Ratio [2]: 2.3
IC50 [3]: 70 nM

CCN(CC)CC1CCCCN1CC(=O)N1c2ccccc2C(=O)Nc2cccnc21 (stereo in doubt; 28)
Ratio [2]: 25

O=C1Nc2cccnc2N(C(=O)CN2CCCCC2CN2CCCCC2)c2ccccc21 (centres undefined)
IC50 [4]: 600 nM
Ratio [5]: 2.5
IC50 [6]: 1500 nM

CCN(CC)CC1CCCCN1CC(=O)N1c2ccc(Cl)cc2C(=O)Nc2cccnc21 (centres undefined)
IC50 [1]: 100 nM
Ratio [2]: 40
IC50 [3]: 4000 nM

CCN(CC)CC1CCCCN1CC(=O)N1c2ccccc2C(=O)Nc2cccnc21 (stereo in doubt; 10)
Ratio [2]: 42.8

CCN(CC)CC1CCCCN1CC(=O)N1c2ccc(Br)cc2C(=O)Nc2cccnc21 (centres undefined)
IC50 [1]: 150 nM
Ratio [2]: 26.6
IC50 [3]: 4000 nM

CCN(CC)CC1CCCCN1CCC(=O)N1c2ccccc2C(=O)Nc2cccnc21 (centres undefined)
IC50 [1]: 220 nM
Ratio [2]: 2.7
IC50 [3]: 600 nM

CCCN(CCC)CC1CCCCN1CC(=O)N1c2ccccc2C(=O)Nc2cccnc21 (centres undefined)
IC50 [1]: 1500 nM
Ratio [2]: 4
IC50 [3]: 6000 nM

CCNCC1CCCCN1CC(=O)N1c2ccccc2C(=O)Nc2cccnc21 (centres undefined)
IC50 [1]: 600 nM
Ratio [2]: 5
IC50 [3]: 3000 nM

CCN(CC)CC1CCCCN1CC(=O)N1c2cc(Cl)ccc2C(=O)Nc2cccnc21 (centres undefined)
IC50 [1]: 40 nM
Ratio [2]: 37.5

CCN(CC)CC1CCCCN1CC(=O)N1c2cc(C)ccc2C(=O)Nc2cccnc21 (centres undefined)
IC50 [1]: 70 nM
Ratio [2]: 28.5
IC50 [3]: 2000 nM

CCN(CC)CC1CCCN1CC(=O)N1c2ccccc2C(=O)Nc2cccnc21 (centres undefined)
IC50 [1]: 150 nM
Ratio [2]: 13
IC50 [3]: 2000 nM

CCN(CC)CC1CCCCN1CC(=O)N1c2ccccc2C(=O)Nc2cccnc21 (stereo in doubt; 29)
Ratio [2]: 120

CCN(CC)CC1CCCN(CC(=O)N2c3ccccc3C(=O)Nc3cccnc32)C1 (centres undefined)
IC50 [1]: 170 nM
Ratio [2]: 1.8
IC50 [3]: 300 nM

CCN(CC)CC1CCCCN1C(=O)N1c2ccccc2C(=O)Nc2cccnc21 (centres undefined)
IC50 [1]: 5000 nM
Ratio [2]: > 2
IC50 [3]: > 10000 nM

CCN(CC)CC1CCCCCN1CC(=O)N1c2ccccc2C(=O)Nc2cccnc21 (centres undefined)
IC50 [1]: 2000 nM
Ratio [2]: 7.5
IC50 [3]: 15000 nM

CCN(CC)CC1CCCCN1CC(=O)N1c2ccccc2C(=O)Nc2cccnc21 (stereo in doubt; 29) [OTENZEPAD]
IC50 [1]: 50 nM
IC50 [3]: 6000 nM

CCc1ccc2c(c1)C(=O)Nc1cccnc1N2C(=O)CN1CCCCC1CN(CC)CC (centres undefined)
IC50 [1]: 200 nM
Ratio [2]: 10
IC50 [3]: 2000 nM

CCN(CC)CC1CCN(CC(=O)N2c3ccccc3C(=O)Nc3cccnc32)CC1
IC50 [1]: 800 nM
Ratio [2]: 5
IC50 [3]: 4000 nM

CCN(C)CC1CCCCN1CC(=O)N1c2ccccc2C(=O)Nc2cccnc21 (centres undefined)
IC50 [1]: 120 nM
Ratio [2]: 12.5
IC50 [3]: 1500 nM

CCN(CC)CCC1CCCCN1CC(=O)N1c2ccccc2C(=O)Nc2cccnc21 (centres undefined)
IC50 [1]: 330 nM
Ratio [2]: 3
IC50 [3]: 1000 nM

CCN(CC)CC1CCCCN1CC(=O)N1c2ccccc2C(=O)Nc2cccnc21 (stereo in doubt; 28) [OTENZEPAD]
IC50 [1]: 400 nM
IC50 [3]: 10000 nM

CN(C)CC1CCCCN1CC(=O)N1c2ccccc2C(=O)Nc2cccnc21 (centres undefined)
IC50 [1]: 140 nM
Ratio [2]: 7.1
IC50 [3]: 1000 nM

CCCCN(C)CC1CCCCN1CC(=O)N1c2ccccc2C(=O)Nc2cccnc21 (centres undefined)
IC50 [1]: 100 nM
Ratio [2]: 2
IC50 [3]: 200 nM
